Among the data in ChEMBL document CHEMBL1158037, “Taraxasterane- and ursane-type triterpenes from Nerium oleander and their biological activities” (J Nat Prod, 2006) are IC50 values, retold here.

Assay [1] in a line: Cytotoxicity against human WI38 cells by WST-8 assay. It is filed as cell-based. The conditions noted are these: WI-38. In a few lines: (§1)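 Growth inhibition of WI-38, VA-13 and HepG2 cells, with Taxol and ADM as positive controls; IC50 taken as concentration giving 50% growth inhibition.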
On the technique in general: Tetrazolium assays rely on reduction of a dye to a coloured formazan, in cell work by metabolically active cells.

The subject of a further assay is WI-38 VA13. The experiment in a line: Cytotoxicity against human VA-13 cells by WST-8 assay. It is filed as functional, cell-based. In a few lines:
as §1

Assay [2] relates to A549. Description: Cytotoxicity against human A549 cells after 24 hrs by MTT assay. The conditions noted are these: A549, 24 h. It is filed as functional, cell-based. In a few lines: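 A549 cells incubated 24 h with serial dilutions of compound; viability (%) by MTT used to derive IC50. Triplicate cultures.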
In assay [3] the test system is A549. Description: Antiinflammatory activity in human A549 cells assessed as inhibition of ICAM1 induction pretreated for 1 hr before IL1alpha challenge and incubated for 6 hrs in presence of IL1alpha. It is filed as functional, cell-based. In a few lines:
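A549 cells (human lung carcinoma, used as endothelial model) exposed to a range of compound concentrations for 1 h, then IL-1α added and culture continued 6 h. ICAM-1 measured by primary and secondary antibodies plus enzyme substrate, absorbance at 415 nm. Triplicate cultures; IC50 reported.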

Assay [4] in a line: Cytotoxicity against human Hep G2 by WST-8 assay. As to conditions: HepG2. The format is functional. In a few lines:
as §1

Molecules are shown by their SMILES.

Turning to `C[C@H]1[C@H](C)CC[C@]2(C=O)CC[C@]3(C)C(=CC[C@@H]4[C@@]5(C)CC[C@H](O)C(C)(C)[C@@H]5CC[C@]43C)[C@H]12`, the IC50 (as a rule, the concentration at which inhibition is half-maximal) in assay [1] was determined as 94.7 µM; in the assay on WI-38 VA13 it was 85.4 µM; in the assay with A549 [2] it was 205 µM; with A549 [3] it was 158 µM; in assay [4], 99 µM.
On to `C[C@H]1[C@H](C)CC[C@]2(O)CC[C@]3(C)C(=CC[C@@H]4[C@@]5(C)CC[C@H](O)C(C)(C)[C@@H]5CC[C@]43C)[C@H]12`, for which the IC50 in assay [1] is 20.1 µM; in the assay with WI-38 VA13 it was 108 µM; with A549 [2], over 316 µM; with A549 [3] it was over 316 µM; in assay [4], 21.1 µM.
For `CO[C@H]1O[C@@]2(C)CC[C@@]13CC[C@]1(C)[C@H](CC[C@@H]4[C@@]5(C)CC[C@H](O)C(C)(C)[C@@H]5CC[C@]41C)[C@H]3[C@@H]2C`, the IC50 is 11.8 µM in assay [1]; 11.7 µM in the assay with WI-38 VA13; 76 µM with A549 [2]; 80 µM in the assay with A549 [3]; 10.3 µM in assay [4].
The like results for `C[C@H]1[C@@H]2[C@H]3CC[C@@H]4[C@@]5(C)CC[C@H](O)C(C)(C)[C@@H]5CC[C@@]4(C)[C@]3(C)CC[C@@]23C=C[C@]1(C)OC3` were, in that order, 83.8 µM, 111 µM, over 316 µM, over 316 µM and 155 µM.
